Measurements published in ChEMBL document CHEMBL3352362, “Discovery of a novel, first-in-class, orally bioavailable azaindole inhibitor (VX-787) of influenza PB2” (J Med Chem, 2014).

Assays:
[1] = Antiviral activity against Influenza A virus A/Georgia/20/2006 infected in MDCK cells assessed as cell protection after 3 days by cytopathic effect assay; format: functional, cell-based, Influenza A virus (A/Georgia/20/2006(H1N1)); details: 72 h
Outline: (§1)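 MDCK cells incubated with test compound and influenza A virus for 72 h (3-day CPE format). Cell viability read by an ATP end point. EC50 is the concentration giving 50% cell protection; mean of N = 3 or greater.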

[2] = tested on: Influenza A virus; experiment: Antiviral activity against Influenza A virus A/Puerto Rico/8/34 infected in BALB/c mouse assessed as body weight loss at 3 mg/kg bid treated after 48 hrs of infection for 10 days; format: functional; details: A/Puerto Rico/8/1934(H1N1)
Outline: (§2)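 Male BALB/c mice, 8 per study, inoculated intranasally with mouse-adapted A/PR/8/34 at 5e3 TCID50/mouse. Twice-daily treatment began 48 h after infection. Survival and body weight were followed.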

[3] = Half life in rat at 3 mg/kg, iv; format: ADME, organism-based; parameters: dose 3 mg/kg, route intravenous; details: in vivo
[4] = Antiviral activity against Influenza A virus A/Mexico/4108/2009 infected in MDCK cells assessed as cell protection after 3 days by cytopathic effect assay; format: functional, cell-based, Influenza A virus (A/Mexico/4108/2009(H1N1)); details: 72 h; outline: as §1
[5] = Antiviral activity against Influenza A virus A/Viet Nam/1203/2004(H5N1) infected in MDCK cells assessed as cell protection after 3 days by cytopathic effect assay; format: functional, cell-based; details: 72 h; outline: as §1
[6] = Oral bioavailability in rat at 3 mg/kg; format: ADME, organism-based; details: in vivo
[7] = tested on: Influenza A virus; experiment: Antiviral activity against Influenza A virus A/Puerto Rico/8/34 infected in BALB/c mouse assessed as body weight loss at 1 mg/kg bid treated after 48 hrs of infection for 10 days; format: functional; details: A/Puerto Rico/8/1934(H1N1); outline: as §2
[8] = Antiviral activity against Influenza A virus A/Texas/48/2009 infected in MDCK cells assessed as cell protection after 3 days by cytopathic effect assay; format: functional, cell-based, Influenza A virus (A/Texas/48/2009(H1N1)); details: 72 h; outline: as §1
[9] = AUC in mouse at 30 mg/kg; format: ADME, organism-based; parameters: dose 30 mg/kg; details: plasma
[10] = Antiviral activity against Influenza A virus A/New York/18/2009 infected in MDCK cells assessed as cell protection after 3 days by cytopathic effect assay; format: functional, cell-based, Influenza A virus (A/New York/18/2009(H1N1)); details: 72 h; outline: as §1
[11] = AUC in rat at 3 mg/kg, po; format: ADME, organism-based; parameters: dose 3 mg/kg, route oral; details: plasma
[12] = tested on: Influenza A virus; experiment: Antiviral activity against Influenza A virus A/Puerto Rico/8/34 infected in BALB/c mouse assessed as body weight loss at 10 mg/kg bid treated after 48 hrs of infection for 10 days; format: functional; details: A/Puerto Rico/8/1934(H1N1); outline: as §2
[13] = Cmax in mouse at 30 mg/kg; format: ADME, organism-based; parameters: dose 30 mg/kg; details: in vivo
[14] = tested on: Influenza A virus; experiment: Antiviral activity against Influenza A virus A/Puerto Rico/8/34 infected in BALB/c mouse assessed as mouse survival at 1 to 10 mg/kg bid treated after 48 hrs of infection for 10 days; format: functional, A/Puerto Rico/8/1934(H1N1); details: dose mg/kg 1-10; outline: as §2
[15] = target: Voltage-gated inwardly rectifying potassium channel KCNH2 (Homo sapiens, UniProt Q12809); experiment: Inhibition of human ERG at > 30 uM relative to control
Outline: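 hERG tested by manual patch clamp.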

[16] = Clearance in rat at 3 mg/kg, iv; format: ADME, organism-based; parameters: dose 3 mg/kg, route intravenous; details: in vivo
[17] = Cmax in rat at 3 mg/kg, po; format: ADME, organism-based; parameters: dose 3 mg/kg, route oral; details: in vivo
[18] = tested on: Influenza A virus; experiment: Antiviral activity against Influenza A virus A/Puerto Rico/8/34 infected in MDCK cells assessed as cell protection after 3 days by cytopathic effect assay; format: functional, organism-based; details: A/Puerto Rico/8/1934(H1N1), 72 h; outline: as §1
[19] = Inhibition of CYP450 (unknown origin) at > 30 uM; format: ADME; details: human
[20] = target: T1, Adenosine receptor A1 (Homo sapiens) (UniProt P30542); experiment: Inhibition of human adenosine A1 receptor at 10 uM relative to control
T1 sequence (whole entry): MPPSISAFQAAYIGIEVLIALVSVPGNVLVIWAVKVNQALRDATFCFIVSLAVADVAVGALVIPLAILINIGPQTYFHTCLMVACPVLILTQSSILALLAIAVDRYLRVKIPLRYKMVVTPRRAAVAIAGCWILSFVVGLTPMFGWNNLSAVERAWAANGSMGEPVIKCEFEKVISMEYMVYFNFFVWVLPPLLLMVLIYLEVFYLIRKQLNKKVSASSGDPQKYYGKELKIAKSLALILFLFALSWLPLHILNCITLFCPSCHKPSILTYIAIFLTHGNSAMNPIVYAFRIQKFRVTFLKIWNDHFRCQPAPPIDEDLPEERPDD
Outline: (§3)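 Competitive binding panel of 68 receptors, ion channels and other targets, run at 10 μM compound; percent inhibition reported.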

[21] = target: Glycogen synthase kinase-3 beta (Homo sapiens, UniProt P49841); experiment: Inhibition of GSK3beta (unknown origin)
[22] = tested on: Influenza A virus; experiment: Antiviral activity against Influenza A virus A/Puerto Rico/8/34 infected in BALB/c mouse assessed as body weight loss at 30 mg/kg bid treated after 48 hrs of infection for 10 days; format: functional; details: A/Puerto Rico/8/1934(H1N1); outline: as §2
[23] = Antiviral activity against Influenza A virus A/California/07/2009 infected in MDCK cells assessed as cell protection after 3 days by cytopathic effect assay; format: functional, cell-based, Influenza A virus (A/California/07/2009(H1N1)); details: 72 h; outline: as §1
[24] = target: Adenosine receptor A2a (Homo sapiens) (UniProt P29274); experiment: Inhibition of human adenosine A2A receptor at 10 uM relative to control; outline: as §3
Sequence of Adenosine receptor A2a (Homo sapiens) (P29274 whole entry): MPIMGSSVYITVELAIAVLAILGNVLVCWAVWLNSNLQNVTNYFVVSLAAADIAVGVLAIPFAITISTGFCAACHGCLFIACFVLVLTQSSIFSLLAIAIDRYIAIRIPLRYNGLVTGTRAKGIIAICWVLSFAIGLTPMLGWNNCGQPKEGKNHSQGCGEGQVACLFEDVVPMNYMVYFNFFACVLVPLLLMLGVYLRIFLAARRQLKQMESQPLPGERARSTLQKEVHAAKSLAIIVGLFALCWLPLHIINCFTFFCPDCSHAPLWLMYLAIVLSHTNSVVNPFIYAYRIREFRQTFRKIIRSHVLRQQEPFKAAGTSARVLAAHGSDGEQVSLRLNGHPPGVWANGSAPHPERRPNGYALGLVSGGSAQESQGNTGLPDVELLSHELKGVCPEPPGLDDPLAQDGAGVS

Sequence of Glycogen synthase kinase-3 beta (P49841 whole entry): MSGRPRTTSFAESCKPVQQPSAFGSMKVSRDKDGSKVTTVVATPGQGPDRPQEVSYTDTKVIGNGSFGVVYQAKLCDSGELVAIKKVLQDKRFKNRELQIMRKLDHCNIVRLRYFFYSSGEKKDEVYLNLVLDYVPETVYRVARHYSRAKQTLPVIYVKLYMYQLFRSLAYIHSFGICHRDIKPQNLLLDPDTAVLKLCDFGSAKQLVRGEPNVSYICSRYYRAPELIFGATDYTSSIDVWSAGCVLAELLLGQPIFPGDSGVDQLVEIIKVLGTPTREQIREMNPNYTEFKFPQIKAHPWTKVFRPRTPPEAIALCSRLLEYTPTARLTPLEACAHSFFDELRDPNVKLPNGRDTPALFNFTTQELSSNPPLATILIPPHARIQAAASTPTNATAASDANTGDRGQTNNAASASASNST
Sequence of Voltage-gated inwardly rectifying potassium channel KCNH2 (Q12809 whole entry): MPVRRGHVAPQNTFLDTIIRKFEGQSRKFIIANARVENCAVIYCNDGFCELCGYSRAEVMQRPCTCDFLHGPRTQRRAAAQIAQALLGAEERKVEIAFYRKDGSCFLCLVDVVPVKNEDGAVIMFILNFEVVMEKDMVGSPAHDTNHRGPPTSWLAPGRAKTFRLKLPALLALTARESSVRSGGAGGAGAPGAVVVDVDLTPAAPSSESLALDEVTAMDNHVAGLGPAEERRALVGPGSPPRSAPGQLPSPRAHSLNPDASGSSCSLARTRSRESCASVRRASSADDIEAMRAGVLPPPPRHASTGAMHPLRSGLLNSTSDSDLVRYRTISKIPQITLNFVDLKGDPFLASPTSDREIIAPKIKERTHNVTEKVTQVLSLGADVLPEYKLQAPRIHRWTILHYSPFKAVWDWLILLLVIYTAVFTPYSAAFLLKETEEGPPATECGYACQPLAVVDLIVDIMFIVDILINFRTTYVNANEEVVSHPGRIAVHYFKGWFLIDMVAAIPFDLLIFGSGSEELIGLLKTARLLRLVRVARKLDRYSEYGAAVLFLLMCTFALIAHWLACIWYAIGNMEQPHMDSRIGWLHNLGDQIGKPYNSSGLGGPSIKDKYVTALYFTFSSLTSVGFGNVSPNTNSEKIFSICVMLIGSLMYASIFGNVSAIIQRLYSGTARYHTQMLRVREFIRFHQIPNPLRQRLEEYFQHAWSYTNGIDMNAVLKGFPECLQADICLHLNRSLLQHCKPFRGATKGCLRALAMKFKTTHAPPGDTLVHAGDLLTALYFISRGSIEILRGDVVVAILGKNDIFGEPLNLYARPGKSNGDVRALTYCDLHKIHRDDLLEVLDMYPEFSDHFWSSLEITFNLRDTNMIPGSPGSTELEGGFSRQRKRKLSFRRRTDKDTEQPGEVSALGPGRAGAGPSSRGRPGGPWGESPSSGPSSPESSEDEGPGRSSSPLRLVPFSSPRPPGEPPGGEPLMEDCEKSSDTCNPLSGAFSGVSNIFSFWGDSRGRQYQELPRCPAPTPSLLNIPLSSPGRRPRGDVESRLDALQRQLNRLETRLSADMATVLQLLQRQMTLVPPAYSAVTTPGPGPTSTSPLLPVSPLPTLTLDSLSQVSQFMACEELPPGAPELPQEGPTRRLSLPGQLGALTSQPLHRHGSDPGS

O=C(O)[C@H]1C2CCC(CC2)[C@@H]1Nc1nc(-c2c[nH]c3ncc(F)cc23)ncc1F [PIMODIVIR]
EC50 [1]: 2.6 nM
inhibition in vivo at 3 mg/kg [2]: 10.9%
half-life [3]: 3.5 h
EC50 [4]: 2.7 nM
EC50 [5]: < 0.15 nM
bioavailability [6]: 26%
inhibition in vivo at 1 mg/kg [7]: 22.5%
EC50 [8]: 2.8 nM
AUC [9]: 22000 ng·h/mL
EC50 [10]: 0.59 nM
AUC [11]: 500 ng·h/mL
inhibition in vivo at 10 mg/kg [12]: 7.1%
Cmax [13]: 18000 ng/mL
Survival [14]: 100%
inhibition (INH) [15]: Not Active
clearance [16]: 26 mL/min/kg
Cmax [17]: 80 ng/mL
EC50 [18]: 0.32 nM
inhibition (INH) [19]: Not Active
inhibition [20]: 96%
Ki [21]: 1600 nM
inhibition in vivo at 30 mg/kg [22]: 30%
EC50 [23]: 1.8 nM
inhibition [24]: 62%

NC12CC3CC(CC(C3)C1)C2 [AMANTADINE]
EC50 [1]: > 10000 nM
EC50 [4]: > 10000 nM
EC50 [8]: > 10000 nM
EC50 [10]: > 10000 nM
EC50 [18]: > 10000 nM
EC50 [23]: > 10000 nM
